Assay outcomes as filed in PubChem BioAssay.
Most compounds without a hit are left out; they make up all but 1.9% or so of the library.
M5 antag = blocks acetylcholine activation of human M5 receptor | P08912 | CHO-hM5 cells, Fluo-8 calcium fluorescence, ACh EC80 | inhibition, % at 3 µM | actives 0.59% (n = 360,000) | AID 624040;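 active means inhibition above a per-plate cutoff, the mean of that plate's test compounds plus 3 SD, cut at about 27% in these data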;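 further: 0% = acetylcholine EC80 with DMSO and 100% = DMSO without agonist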
CHRM5 agonist = CHRM5 agonism in calcium assay; AID 624037; actives 0.19% (n = 360,000); activation, % at 3 µM; P08912; CHO-K1 hM5 cells, Fluo-8 calcium fluorescence; 0% DMSO wells, 100% maximal acetylcholine response;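 active means activation above the run's mean over test compounds plus 3 SD, cut at about 23% in these data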;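 further: signal is peak over basal fluorescence ratio across the kinetic read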
M4 ag = agonists of human muscarinic M4 receptor (CHRM4); P08173; CHO-K1 hM4/Gqi5, Fluo-8 calcium fluorescence; vehicle 0%, full acetylcholine response 100%; activation, % at 3 µM; actives 0.14% (n = 360,000); AID 624127;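 active means activation above the run mean over all test wells plus 3 SD, cut at about 32% in these data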;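 further: peak over basal fluorescence ratio per well then scaled between controls; 0% = DMSO wells and 100% = acetylcholine at EC100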
Target sequence (P08173 whole entry, looked up): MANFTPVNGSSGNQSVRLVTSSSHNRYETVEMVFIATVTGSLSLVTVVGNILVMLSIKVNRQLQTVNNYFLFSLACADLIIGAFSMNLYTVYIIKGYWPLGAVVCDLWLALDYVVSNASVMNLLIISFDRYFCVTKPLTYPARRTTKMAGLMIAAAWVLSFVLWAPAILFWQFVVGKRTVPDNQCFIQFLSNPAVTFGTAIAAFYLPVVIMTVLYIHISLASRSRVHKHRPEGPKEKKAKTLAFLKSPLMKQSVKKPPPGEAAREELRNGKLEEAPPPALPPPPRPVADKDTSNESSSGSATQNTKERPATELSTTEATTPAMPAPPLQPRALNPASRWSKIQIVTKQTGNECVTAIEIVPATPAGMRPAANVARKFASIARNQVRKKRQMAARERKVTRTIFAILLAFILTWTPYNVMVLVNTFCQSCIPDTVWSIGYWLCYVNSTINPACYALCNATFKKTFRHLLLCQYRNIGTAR
CHRM4 antagonist = antagonists of human muscarinic M4 receptor (CHRM4). P08173. CHO-hM4 cells, ACh EC80, Fluo-8 calcium fluorescence. inhibition, % at 3 µM. actives 0.73% (n = 360,000). AID 624125;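 active means inhibition above its plate's cutoff, the mean inhibition of sample wells plus 3 SD, cut at about 27% in these data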;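 further: 0% = acetylcholine EC80 with DMSO and 100% = DMSO without agonist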
CHRM4 PAM = positive allosteric modulators of human muscarinic M4 receptor | CHO-K1 hM4/Gqi5, Fluo-8 calcium fluorescence, ACh EC20; 0% = ACh EC20, 100% = maximal ACh | actives 0.4% (n = 360,000) | activation, % at 3 µM;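 active means activation above its plate's cutoff, the mean activation of sample wells plus 3 SD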
M5 PAM = CHRM5 positive allosteric modulation; P08912; CHO-K1 hM5, Fluo-8 calcium, ACh EC20 PAM; 0% = ACh EC20, 100% = ACh EC100; activation, % at 3 µM; actives 0.3% (n = 360,000); AID 624038;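 active means activation above the run cutoff, the mean activation of all test compounds plus 3 SD, cut at about 18% in these data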
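system = human M5 receptor in CHO-K1 cells | reagent = EC20 acetylcholine as agonist stimulus | compound dosing = single-point, 3 µM nominal | incubation = Fluo-8 loading 80 min at 37 °C plus 30 min room temperature | detection = Fluo-8 calcium dye fluorescence, kinetic read | benchmarks = low control EC20 acetylcholine (0%), high control EC100 acetylcholine (100%)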
* marks the source's active call; other numbers are inactive results.

CC(C)Cn1c(N)c(C(=O)COC(=O)/C=C/c2cccs2)c(=O)n(C)c1=O was read as M5 antag 16, CHRM5 agonist 8, M4 ag 14, CHRM4 antagonist 12, CHRM4 PAM -22 and M5 PAM -14.
Cc1cc(C(=O)Nc2ccc(C#N)cc2)on1 was read as M5 antag 8, CHRM5 agonist 0, M4 ag 2, CHRM4 antagonist -12, CHRM4 PAM 2 and M5 PAM -3.
Screening O=C(O)CC1(CC(=O)Nc2nccs2)CCCCC1 returned M5 antag -6, CHRM5 agonist 3, M4 ag 1, CHRM4 antagonist -15, CHRM4 PAM 4 and M5 PAM 7.
For O=C1c2cccc3c(O)ccc(c23)C(=O)N1c1ccc(Cl)cc1 the results were M5 antag 12, CHRM5 agonist 33*, M4 ag 75*, CHRM4 antagonist 20, CHRM4 PAM -23 and M5 PAM -20.
Screening CCc1ccc(S(=O)(=O)NCc2ccc(C(=O)NCCN(Cc3ccccc3)C(C)C)cc2)cc1 returned M5 antag 29*, CHRM5 agonist 1, M4 ag 12, CHRM4 antagonist 24, CHRM4 PAM -15 and M5 PAM -18.
`Cc1c(CCC(=O)O)c(=O)oc2cc3occ(-c4ccc(F)cc4)c3cc12` gave M5 antag 38*, CHRM5 agonist -1, M4 ag 1, CHRM4 antagonist -12, CHRM4 PAM 5 and M5 PAM 35*.
Screening COC(=O)Cc1ccc(OC(=O)CCS(=O)(=O)c2ccc(C)cc2)cc1 returned M5 antag 0, CHRM5 agonist -3, M4 ag 0, CHRM4 antagonist -1, CHRM4 PAM 0 and M5 PAM 1.
`O=C([O-])c1cc(-c2ccccc2)cc(-c2ccccc2)[n+]1CCc1ccc(Cl)cc1` gave M5 antag 18, CHRM5 agonist -10, M4 ag 3, CHRM4 antagonist 19, CHRM4 PAM -5 and M5 PAM -11.
Screening Cc1ccccc1OCC(=O)Nc1ccc(S(=O)(=O)Nc2onc(C)c2C)cc1 returned M5 antag -14, CHRM5 agonist 2, M4 ag 0, CHRM4 antagonist -21, CHRM4 PAM 0 and M5 PAM 22*.
For O=C(c1ccc(S(=O)(=O)Nc2ccccc2)cc1)N1CCCC(C(F)(F)F)C1 (stereo unspecified) the results were M5 antag 10, CHRM5 agonist 36*, M4 ag 32, CHRM4 antagonist -2, CHRM4 PAM -6 and M5 PAM -17.
Screening CN(c1ccccc1)S(=O)(=O)c1cccc(NC(=O)c2cccc(C#N)c2)c1 returned M5 antag 33*, CHRM5 agonist 6, M4 ag 20, CHRM4 antagonist 9, CHRM4 PAM -12 and M5 PAM -16.
COc1cccc(CNc2nc(NCc3ccccc3)nc3ccsc23)c1 was read as M5 antag 45*, CHRM5 agonist 31*, M4 ag 58*, CHRM4 antagonist 44*, CHRM4 PAM -16 and M5 PAM -21.
For CC(C)Cn1c(SC(C)C(=O)NC2CC2)nnc1-c1ccccc1F (stereo unspecified) the results were M5 antag 13, CHRM5 agonist 1, M4 ag -1, CHRM4 antagonist -3, CHRM4 PAM 10 and M5 PAM 1.
`CCNC(=O)C1CCCN(C(=O)c2ccccc2)CC1` (stereo unspecified) gave M5 antag 6, CHRM5 agonist 1, M4 ag 0, CHRM4 antagonist 2, CHRM4 PAM -2 and M5 PAM -10.
Screening CCCCn1cc(C(=O)c2cc(Br)ccc2O)cc(C#N)c1=O returned M5 antag 29*, CHRM5 agonist 1, M4 ag 9, CHRM4 antagonist 15, CHRM4 PAM 2 and M5 PAM -12.
Screening COc1ccc(-c2nnc3n2N=C(C)CS3)cc1 returned M5 antag 8, CHRM5 agonist 0, M4 ag -1, CHRM4 antagonist 14, CHRM4 PAM -5 and M5 PAM -2.
For CCOc1ccccc1NC(=O)COC(=O)/C=C/c1cccs1 the results were M5 antag 16, CHRM5 agonist -4, M4 ag 8, CHRM4 antagonist -6, CHRM4 PAM -4 and M5 PAM -12.
For O=C(Nc1ccccc1Cl)c1cc(S(=O)(=O)N2CCOCC2)cs1 the results were M5 antag 0, CHRM5 agonist -3, M4 ag 2, CHRM4 antagonist 3, CHRM4 PAM 0 and M5 PAM -1.
NS(=O)(=O)c1cccc(NC(=O)c2cc(-c3cccs3)nc3ccccc23)c1 was read as M5 antag 13, CHRM5 agonist 0, M4 ag 13, CHRM4 antagonist 30*, CHRM4 PAM -22 and M5 PAM -13.
For Cc1ccc(NC(=O)COC(=O)CC2CCCC2)cc1Cl the results were M5 antag -1, CHRM5 agonist -3, M4 ag 1, CHRM4 antagonist -13, CHRM4 PAM 18 and M5 PAM 23*.
`C=CCn1c(C)cc(C(=O)CSc2nc3ccccc3[nH]2)c1C` gave M5 antag 20, CHRM5 agonist 11, M4 ag 29, CHRM4 antagonist 29*, CHRM4 PAM -15 and M5 PAM -23.
CC(C)(C)Cc1c(-c2ccc(F)cc2)nc2ccc(Br)cn12 was read as M5 antag -1, CHRM5 agonist -3, M4 ag 1, CHRM4 antagonist -6, CHRM4 PAM -9 and M5 PAM -6.
For CN(C)S(=O)(=O)c1cccc(NC(=O)c2cccc(S(=O)(=O)N3CCCCCC3)c2)c1 the results were M5 antag 14, CHRM5 agonist 0, M4 ag 16, CHRM4 antagonist -8, CHRM4 PAM -17 and M5 PAM -24.
`O=C(NC1CCCC1)C1CC(=O)N(c2ccccc2)C1` (stereo unspecified) gave M5 antag 2, CHRM5 agonist 0, M4 ag 0, CHRM4 antagonist 6, CHRM4 PAM -2 and M5 PAM 3.
For CC(=O)Nc1ccc(NC(=O)CSc2nc3[nH]ncc3c(=O)n2-c2ccccc2)cc1 the results were M5 antag -5, CHRM5 agonist 0, M4 ag -1, CHRM4 antagonist 7, CHRM4 PAM 20* and M5 PAM 10.
